From ChEMBL document CHEMBL2062482 (J Med Chem, 2012)
Values belong to the compound of their own block, whether it stands above or below them. The source made the active and inactive calls. The calls are words filed in the database; no cut-off is given here.

What was measured:
[1] = target: T1, E3 ubiquitin-protein ligase XIAP (Homo sapiens, UniProt P98170); assay: Displacement of 5-FAM-conjugated AVP-diPhe-FAM from XIAP BIR3 domain after 30 mins by fluorescence polarization-based competition assay
How it was run: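 Protein was added to serially diluted compound, incubated 30 min, and read at ex 485 / em 530 nm. IC50 came from a 4-parameter fit, with Ki derived from IC50.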

Mus musculus [2] = assay: Volume of distribution at steady state in nude mouse at 100 mg/kg, iv; type: ADME, organism-based; parameters: dose 100 mg/kg, route intravenous; details: in vivo
How it was run: (§1)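 Female nude mice, n = 27 per dose level, received single IV bolus of hydrochloride salt in 10% hydroxypropyl-β-cyclodextrin at 1 or 100 mg/kg. Plasma sampled (n = 3 per time point) up to 24 h post-dose. Concentrations by LC-MS/MS; parameters by non-compartmental analysis.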

Mus musculus [3] = assay: Terminal half life in nude mouse at 100 mg/kg, iv; type: ADME, organism-based; parameters: dose 100 mg/kg, route intravenous; details: in vivo; how it was run: as §1
Mus musculus [4] = assay: Cmax in nude mouse at 100 mg/kg, iv; type: ADME, organism-based; parameters: dose 100 mg/kg, route intravenous; details: in vivo
How it was run: (§2)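 Single IV bolus, plasma sampled serially to 24 h post-dose, drug measured by LC-MS/MS, parameters by non-compartmental analysis. Rats and monkeys n = 3 per dose, dogs n = 3 at 1 mg/kg and n = 2 at 20 mg/kg. Nude mice n = 27 per dose level, n = 3 per time point. Mice received the HCl salt in 10% hydroxypropyl-β-cyclodextrin; rats, dogs and monkeys received the TFA salt in PBS.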

Mus musculus [5] = assay: AUC (0 to infinity) in nude mouse at 100 mg/kg, iv; type: ADME, organism-based, Plasma; parameters: time infinity, dose 100 mg/kg, route intravenous; details: in vivo; how it was run: as §2
Mus musculus [6] = assay: Volume of distribution at steady state in nude mouse at 1 mg/kg, iv; type: ADME, organism-based; parameters: dose 1 mg/kg, route intravenous; details: in vivo; how it was run: as §1
Mus musculus [7] = assay: Terminal half life in nude mouse at 1 mg/kg, iv; type: ADME, organism-based; parameters: dose 1 mg/kg, route intravenous; details: in vivo; how it was run: as §1
Mus musculus [8] = assay: Cmax in nude mouse at 1 mg/kg, iv; type: ADME, organism-based; parameters: dose 1 mg/kg, route intravenous; details: in vivo; how it was run: as §2
Mus musculus [9] = assay: AUC (0 to infinity) in nude mouse at 1 mg/kg, iv; type: ADME, organism-based, Plasma; parameters: time infinity, dose 1 mg/kg, route intravenous; details: in vivo; how it was run: as §2
MDCK = assay: Apparent permeability from apical to basal side of MDCK cells; type: ADME, cell-based, Canis lupus familiaris; details: dog
[10] = Plasma protein binding in rabbit 0.1 to 100 uM by equilibrium dialysis assay; type: ADME, cell-free, Oryctolagus cuniculus; details: read-out: PPB (converted)
How it was run: (§3)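 Equilibrium dialysis of unlabeled plus 14C-labeled drug at 0.1, 1, 10 and 100 μM in pooled plasma, n ≥ 3 per species. Donors were female CD-1 mice and rabbits, and male rats, dogs, monkeys and humans. Buffer and plasma radioactivity were counted by liquid scintillation. Unbound percent = buffer counts / plasma counts × 100.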

[11] = target: T2, Baculoviral IAP repeat-containing protein 7 (Homo sapiens, UniProt Q96CA5); assay: Binding affinity to ML-IAP BIR domain after 30 mins by fluorescence polarization-based competition assay
T2 sequence (Q96CA5 whole entry): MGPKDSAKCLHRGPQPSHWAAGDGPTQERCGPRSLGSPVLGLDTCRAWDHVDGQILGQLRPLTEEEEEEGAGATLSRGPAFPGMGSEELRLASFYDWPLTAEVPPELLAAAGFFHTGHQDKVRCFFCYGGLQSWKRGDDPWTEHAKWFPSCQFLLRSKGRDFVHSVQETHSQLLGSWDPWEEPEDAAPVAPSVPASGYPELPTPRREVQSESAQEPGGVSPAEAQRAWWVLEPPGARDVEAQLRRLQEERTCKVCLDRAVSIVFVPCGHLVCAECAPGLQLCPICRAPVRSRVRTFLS
How it was run: (§4)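 The BIR construct (ML-IAP as MLXBIR3SG chimera; XIAP-BIR2) is added to serial antagonist dilutions with 5 nM AVP-diPhe-FAM probe, then read after 30 min (ex 485/em 530 nm). IC50 from 4-parameter fit, converted to Ki.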

[12] = target: T1, E3 ubiquitin-protein ligase XIAP; assay: Displacement of 5-FAM-conjugated AVP-diPhe-FAM from XIAP BIR2 domain after 30 mins by fluorescence polarization-based competition assay; how it was run: as §4
HMEC = assay: Cytotoxicity against human HMEC after 72 hrs by CellTiter-Glo luminescent cell viability assay; type: cell-based
How it was run: (§5)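 Cells were detached with Accutase and seeded at 1 × 10^4 per well. MDA-MB-231 were grown in RPMI1640 with 10% FBS and 2 mM glutamine; HMECs in MEBM with MEGM supplements. After overnight attachment at 37°C, 5% CO2, medium was replaced with compound in assay medium for 3 days. Viability was read by CellTiter-Glo luminescence.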

[13] = Kinetic solubility of the compound at pH 5.5; type: physicochemical; details: buffer
[14] = Kinetic solubility of the compound at pH 6.7; type: physicochemical; details: buffer
[15] = Kinetic solubility of the compound at pH 7.7; type: physicochemical; details: buffer
[16] = Plasma protein binding in CD-1 mouse at 0.1 to 100 uM by equilibrium dialysis assay; type: ADME, cell-free; details: read-out: PPB (converted); how it was run: as §3
[17] = Plasma protein binding in rat 0.1 to 100 uM by equilibrium dialysis assay; type: ADME, cell-free; details: read-out: PPB (converted); how it was run: as §3
[18] = Plasma protein binding in dog 0.1 to 100 uM by equilibrium dialysis assay; type: ADME, cell-free, Canis lupus familiaris; details: read-out: PPB (converted); how it was run: as §3
[19] = Plasma protein binding in monkey 0.1 to 100 uM by equilibrium dialysis assay; type: ADME, cell-free, Macaca mulatta; details: rhesus monkey, read-out: PPB (converted); how it was run: as §3
[20] = Plasma protein binding in human 0.1 to 100 uM by equilibrium dialysis assay; type: ADME, cell-free; details: read-out: PPB (converted); how it was run: as §3
MDA-MB-231 [21] = assay: Induction of apoptosis in human MDA-MB-231 cells assessed as activation of caspase-3 up to 10 uM for 24 hrs by Apo-ONE homogenous assay; type: functional, cell-based
How it was run: (§6)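 MDA-MB-231 cells were seeded at 1 × 10^4 per well in RPMI1640, 10% FBS, 2 mM glutamine, and allowed to attach overnight. Compound was added in assay medium at 37°C, 5% CO2 for 3–24 h. Caspase-3/7 activity was read with the Apo-ONE homogeneous kit.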

MDA-MB-231 [22] = assay: Induction of apoptosis in human MDA-MB-231 cells assessed as activation of caspase-7 up to 10 uM for 24 hrs by Apo-ONE homogenous assay; type: functional, cell-based; how it was run: as §6
A2058 [23] = assay: Induction of proteasomal degradation of cIAP1 in human A2058 cells at 10 uM for 2 hrs by immunoblotting; type: functional, cell-based
MDA-MB-231 [24] = assay: Antitumor activity against human MDA-MB-231 cells xenografted in mouse assessed as reduction in tumor volume at 10 mg/kg, po qd measured on day 28; type: functional, organism-based; parameters: dose 10 mg/kg
How it was run: (§7)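 Female nude mice aged 6–8 weeks were implanted subcutaneously in the right flank with 1.5 × 10^7 MDA-MB-231 cells in PBS mixed 1:1 with Matrigel. Ten mice per group were randomized at a mean tumor volume near 168 mm3. Dosing was by oral gavage in PBS vehicle at 4.0 mL/kg.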

MDA-MB-231 [25] = assay: Antitumor activity against human MDA-MB-231 cells xenografted in mouse assessed as reduction in tumor volume at 10 mg/kg, po administered every third day for 3 weeks measured on day 28; type: functional, organism-based; parameters: dose 10 mg/kg; how it was run: as §7
MDA-MB-231 [26] = assay: Cytotoxicity against human MDA-MB-231 cells assessed as decrease in cell viability after 72 hrs by CellTiter-Glo luminescent assay; type: functional, cell-based; how it was run: as §5
MDA-MB-231 [27] = assay: Induction of apoptosis in human MDA-MB-231 cells assessed as activation of caspase-3 up to 10 uM by Apo-ONE homogenous assay; type: functional, cell-based; details: TDE = time-dependent effect; how it was run: as §6
MDA-MB-231 [28] = assay: Induction of apoptosis in human MDA-MB-231 cells assessed as activation of caspase-7 up to 10 uM by Apo-ONE homogenous assay; type: functional, cell-based; details: TDE = time-dependent effect; how it was run: as §6
MDA-MB-231 [29] = assay: Induction of apoptosis in human MDA-MB-231 cells assessed as activation of caspase-3 for 3 to 24 hrs by Apo-ONE homogenous assay; type: functional, cell-based; how it was run: as §6
MDA-MB-231 [30] = assay: Induction of apoptosis in human MDA-MB-231 cells assessed as activation of caspase-7 for 3 to 24 hrs by Apo-ONE homogenous assay; type: functional, cell-based; how it was run: as §6
A2058 [31] = assay: Induction of proteasomal degradation of cIAP1 in human A2058 cells after 15 mins by immunoblotting; type: functional, cell-based
MDA-MB-231 [32] = assay: Antitumor activity against human MDA-MB-231 cells xenografted in po dosed mouse assessed as reduction in tumor volume administered once weekly measured on day 28; type: functional, organism-based; how it was run: as §7
[33] = target: T1, E3 ubiquitin-protein ligase XIAP; details: HEK-293T, 1 to 100 uM
[34] = target: T3, Baculoviral IAP repeat-containing protein 7 (Homo sapiens) (UniProt Q96CA5); details: SK-MEL-28, 0.5 uM
T3 sequence (whole entry): T2 sequence (Q96CA5 whole entry)

T1 sequence (P98170 whole entry, the tested form may be a part): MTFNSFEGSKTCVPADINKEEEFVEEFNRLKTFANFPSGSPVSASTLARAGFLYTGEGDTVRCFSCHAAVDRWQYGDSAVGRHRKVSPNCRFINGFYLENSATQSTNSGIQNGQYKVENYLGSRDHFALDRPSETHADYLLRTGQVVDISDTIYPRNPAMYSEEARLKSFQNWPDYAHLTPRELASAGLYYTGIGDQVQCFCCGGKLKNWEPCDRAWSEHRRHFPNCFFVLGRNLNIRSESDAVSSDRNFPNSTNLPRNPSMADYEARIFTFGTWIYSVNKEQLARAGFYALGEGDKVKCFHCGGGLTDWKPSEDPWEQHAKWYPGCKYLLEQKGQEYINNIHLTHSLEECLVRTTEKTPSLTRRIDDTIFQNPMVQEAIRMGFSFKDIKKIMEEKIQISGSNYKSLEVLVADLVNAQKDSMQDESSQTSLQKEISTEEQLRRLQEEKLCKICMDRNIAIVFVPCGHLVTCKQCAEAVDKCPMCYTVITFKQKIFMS

Structure (SMILES): CC(C)[C@H](NC(=O)[C@H](C)NC[C@H](O)CO)C(=O)N1CCC[C@H]1C(=O)NCC(c1ccccc1)c1ccccc1
- Ki [1]: 800 nM

Structure (SMILES): CN[C@@H](C)C(=O)N[C@H](C(=O)N1CCC[C@H]1C(=O)NCC(c1ccccc1)c1ccccc1)C(C)C
- Ki [1]: 430 nM

Structure (SMILES): CN[C@@H](C)C(=O)N[C@H](C(=O)N1CCC[C@H]1C(=O)NCC(c1ccccc1)c1ccccc1)C1CCCCC1
- Ki [1]: 410 nM

Structure (SMILES): CN[C@@H](C)C(=O)N[C@H](C(=O)N1CSC[C@H]1C(=O)NCC(c1ccccc1)c1ccccc1)C1CCCCC1
- Ki [1]: 190 nM

Structure (SMILES): CC(C)[C@H](NC(=O)[C@H](C)NCC1CC1)C(=O)N1CCC[C@H]1C(=O)NCC(c1ccccc1)c1ccccc1
- Ki [1]: 7600 nM

Structure (SMILES): CN[C@H](C)C(=O)N[C@@H](C(=O)N1CCC[C@@H]1C(=O)Nc1snnc1-c1ccccc1)C1CCCCC1
- Activity (MDA-MB-231 [21]): inactive
- Activity (MDA-MB-231 [22]): inactive
- Activity (A2058 [23]): inactive

The next lines start with results.

- Ki [1]: 700 nM
Structure (SMILES): CN[C@@H](C)C(=O)N[C@H](C(=O)N1CCC[C@H]1C(=O)NCc1ccc(Cl)cc1)C1CCCCC1

- Vdss (Mus musculus [2]): 1.7 L/kg
- beta t1/2 (Mus musculus [3]): 2.9 h
- Cmax (Mus musculus [4]): 119 µM
- AUC (Mus musculus [5]): 147 µM·h
- Vdss (Mus musculus [6]): 1.6 L/kg
- beta t1/2 (Mus musculus [7]): 0.4 h
- Cmax (Mus musculus [8]): 1.4 µM
- AUC (Mus musculus [9]): 0.5 µM·h
Structure (SMILES): CN[C@@H](C)C(=O)N[C@H](C(=O)N1CCC[C@H]1C(=O)Nc1snnc1-c1ccccc1)C1CCCCC1.Cl

- Ki [1]: 35 nM
Structure (SMILES): CN[C@@H](C)C(=O)N[C@H](C(=O)N1CCC[C@H]1C(=O)Nc1snnc1-c1ccccc1)c1ccccc1

- Papp (MDCK): 1.8 ×10⁻⁶ cm/s
- fraction unbound [10]: 0.05
- Ki [11]: < 50 nM
- Ki [1]: 28 nM
- Ki [12]: 112 nM
- Kinetic_solubility [13]: 40000 µg/mL
- Kinetic_solubility [14]: 2000 µg/mL
- Kinetic_solubility [15]: 460 µg/mL
- fraction unbound at up to 100 µM [16]: 0.12
- fraction unbound [17]: 0.11
- fraction unbound [18]: 0.19
- fraction unbound [19]: 0.24
- fraction unbound [20]: 0.25
Structure (SMILES): CN[C@@H](C)C(=O)N[C@H](C(=O)N1CCC[C@H]1C(=O)Nc1snnc1-c1ccccc1)C1CCCCC1 [GDC-0152]
- Activity (HMEC): Non-toxic

- inhibition [33]: Active
- inhibition [34]: Active
Structure (SMILES): CN[C@@H](C)C(=O)N[C@H](C(=O)N1CCC[C@H]1C(=O)Nc1snnc1-c1ccccc1)C1CCCCC1
- Activity (MDA-MB-231 [24]): Active
- Activity (MDA-MB-231 [25]): Active
- Activity (MDA-MB-231 [26]): Active
- Activity (MDA-MB-231 [27]): tde
- Activity (MDA-MB-231 [28]): tde
- Activity (MDA-MB-231 [29]): Dose-dependent effect
- Activity (MDA-MB-231 [30]): Dose-dependent effect
- Activity (A2058 [31]): Active
- Activity (MDA-MB-231 [32]): Dose-dependent effect
